Results from ChEMBL document CHEMBL2311381, “Synthesis and biological activity of aminophthalazines and aminopyridazines as novel inhibitors of PGE2 production in cells” (Bioorg Med Chem Lett, 2013).
pEC50: −log10 of the molar value. Activity calls are given as the source filed them. The rule behind the calls is not given here.

What was measured:
[1] = biological target: T1, Prostaglandin G/H synthase 2 (Homo sapiens, UniProt P35354); assay: (§1) Inhibition of COX-2 (unknown origin) at 5 uM; conditions: 5 µM
T1 sequence (P35354 whole entry): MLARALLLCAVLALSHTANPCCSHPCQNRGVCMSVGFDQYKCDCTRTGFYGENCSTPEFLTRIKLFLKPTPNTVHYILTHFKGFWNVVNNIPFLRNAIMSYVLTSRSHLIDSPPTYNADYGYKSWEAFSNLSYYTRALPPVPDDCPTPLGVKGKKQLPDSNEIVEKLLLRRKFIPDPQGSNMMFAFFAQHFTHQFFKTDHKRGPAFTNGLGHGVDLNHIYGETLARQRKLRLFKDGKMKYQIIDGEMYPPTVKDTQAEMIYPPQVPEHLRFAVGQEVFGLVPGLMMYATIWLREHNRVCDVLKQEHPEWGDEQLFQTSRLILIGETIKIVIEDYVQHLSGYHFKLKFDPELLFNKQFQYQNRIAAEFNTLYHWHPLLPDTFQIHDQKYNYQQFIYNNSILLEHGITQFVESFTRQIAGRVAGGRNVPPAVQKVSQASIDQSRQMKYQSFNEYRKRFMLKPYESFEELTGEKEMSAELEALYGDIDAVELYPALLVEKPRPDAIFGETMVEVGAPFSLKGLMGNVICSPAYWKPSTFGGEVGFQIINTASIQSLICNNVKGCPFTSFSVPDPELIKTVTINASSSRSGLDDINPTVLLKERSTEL
Method in brief: (§2)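 Cell-free COX-2 activity measured with a fluorescent COX inhibitor screening kit, run per the kit instructions. Compounds were tested at 5 µM. Results are given as % inhibition ± SD (n = 3). Celecoxib served as the positive control. Dose-response curves were not run.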

[2] = Inhibition of IL-1beta-induced PGE2 production in human HCA-7 cells after 72 hrs by EIA; format: functional, cell-based; conditions: HCA-7, 72 h
Method in brief: (§3)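 HCA-7 colon cancer cells were grown overnight in DMEM/10% FBS, then serum-starved for 18 h. They were stimulated with 10 ng/ml IL-1β together with compound (DMSO solution) in serum-free medium for 72 h. PGE2 in the supernatant was measured by EIA. Single-concentration screening was at 1 µM, giving % reduction ± SD (n = 3). EC50 values came from increasing concentrations. Celecoxib served as the positive control.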

[3] = (§4) Inhibition of IL-1beta-induced PGE2 production in human HCA-7 cells at 1 uM after 72 hrs by EIA; format: functional; conditions: HCA-7, 72 h; method in brief: as §3
[4] = tested on: HCA-7; assay: as §4; format: functional; method in brief: as §3
[5] = biological target: HCA-7 cells (Homo sapiens); assay: Inhibition of PGE2 production in human HCA-7 cells
[6] = biological target: T2, COX-2 (Prostaglandin G/H synthase 2) (Homo sapiens, UniProt P35354); assay: as §1; method in brief: as §2
T2 sequence (P35354 whole entry): T1 sequence (P35354 whole entry)

Row | SMILES | inhibition (INH) [1] | pEC50 [2] | pEC50 [5] | inhibition at 5 µM [6] [%] | inhibition at 1 µM [3] [%] | inhibition [4]
1 | COc1ccc(-c2ccc(Nc3ccc(C)cc3)nn2)cc1 | – | – | – | – | 49 | –
2 | COc1ccc(-c2nnc(Nc3ccc(OCC(N)=O)cc3)c3ccccc23)cc1 | – | – | – | – | – | inactive
3 | Cc1ccc(Nc2nnc(-c3ccc4c(c3)OCO4)c3ccccc23)cc1 | – | – | – | – | 59 | –
4 | Clc1ccc(-c2csc(Nc3ccc(Oc4ccccc4)cc3)n2)cc1 | – | 6.48 | 6.48 | – | – | –
5 | COc1cccc(-c2nnc(Nc3ccc(C)cc3)c3ccccc23)c1 | – | – | – | – | 62 | –
6 | NS(=O)(=O)c1ccc(Nc2nnc(-c3ccccc3)c3ccccc23)cc1 | – | – | – | – | – | inactive
7 | COc1ccc(N(C)c2nnc(-c3ccccc3)c3ccccc23)cc1 | – | 6.66 | – | 21.4 | 92.4 | –
8 | Cc1ccc(Nc2ccc(-c3ccccc3)nn2)cc1 | – | – | – | – | 62.5 | –
9 | Oc1ccc(Nc2nnc(-c3ccccc3)c3ccccc23)cc1 | – | – | – | – | 26.7 | –
10 | CCOC(=O)c1ccc(Nc2nnc(-c3ccccc3)c3ccccc23)cc1 | – | – | – | – | 18.4 | –
11 | Cc1ccc(Nc2nnc(-c3cncnc3)c3ccccc23)cc1 | – | – | – | – | 15.1 | –
12 | COc1ccc(Nc2nnc(-c3ccc(C(=O)NCCO)cc3)c3ccccc23)cc1 | – | – | – | – | 39.2 | –

Continued, in another order:

Row | inhibition (INH) [1] | pEC50 [2] | pEC50 [5] | inhibition at 5 µM [6] [%] | SMILES | inhibition at 1 µM [3] [%] | inhibition [4]
13 | Not Active | 6.42 | – | – | Cc1ccc(Nc2nnc(-c3ccccc3Cl)c3ccccc23)cc1 | 97.2 | –
14 | Not Active | – | – | – | c1ccc(Oc2ccc(Nc3nnc(-c4ccccc4)c4ccccc34)cc2)cc1 | 71.2 | –
15 | Not Active | 6.27 | – | – | Cc1ccc(Nc2nnc(-c3cccc(-c4ccccc4)c3)c3ccccc23)cc1 | 84.2 | –
16 | Not Active | 7.49 | – | – | COc1ccc(-c2nnc(Nc3ccc(C)cc3)c3ccccc23)cc1 | 98.3 | –
17 | Not Active | 6.23 | – | – | COc1ccccc1-c1nnc(Nc2ccc(C)cc2)c2ccccc12 | 77.2 | –
18 | Not Active | 6.12 | – | – | Cc1cccc(Nc2nnc(-c3ccccc3)c3ccccc23)c1 | 74.1 | –
19 | Not Active | 7.30 | – | – | COc1ccc(-c2nnc(N(C)c3ccc(C)cc3)c3ccccc23)cc1 | 87 | –
20 | Not Active | 6.19 | – | – | COc1ccc(-c2nnc(Nc3cccc(C)c3)c3ccccc23)cc1 | 87.5 | –
21 | Not Active | 6.07 | – | – | Cc1ccc(Nc2nnc(-c3cccc(Cl)c3)c3ccccc23)cc1 | 75.2 | –
22 | Not Active | 6.03 | – | – | CCc1ccc(Nc2nnc(-c3ccc(OC)cc3)c3ccccc23)cc1 | 85 | –
23 | Not Active | 6.24 | – | – | CCOc1ccc(-c2nnc(Nc3ccc(C)cc3)c3ccccc23)cc1 | 75.3 | –
24 | Not Active | 6.15 | – | – | Cc1ccc(Nc2nnc(-c3ccc(OC(C)C)cc3)c3ccccc23)cc1 | 76.7 | –
25 | – | 7.51 | – | 23 | Cc1ccc(Nc2nnc(-c3ccccc3)c3ccccc23)cc1 | 98.9 | –
26 | – | 6.38 | – | 14.2 | Cc1ccc(Nc2nnc(-c3ccc(N(C)C)cc3)c3ccccc23)cc1 | 94.4 | –
27 | Not Active | 7.05 | – | – | COc1ccc(-c2nnc(Nc3ccc(Oc4ccccc4)cc3)c3ccccc23)cc1 | 92.6 | –
28 | – | 6.30 | – | 10.1 | Clc1cccc(Nc2nnc(-c3ccccc3)c3ccccc23)c1 | 79.4 | –
29 | – | 7.70 | – | 3 | COc1ccc(-c2nnc(Nc3ccccc3)c3ccccc23)cc1 | 97.3 | –
